In ChEMBL document CHEMBL3739417, “Synthesis and biological evaluation of novel 4,5-disubstituted 2H-1,2,3-triazoles as cis-constrained analogues of combretastatin A-4” (2015):

How the values were obtained:
Type in all cases: functional
[1] = Growth inhibition of human HCT116 cells after 48 hrs by sulforhodamine B assay; conditions: HCT-116, 48 h
Outline: (§1)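 NCI-60 panel screen by SRB assay (Rubinstein method). Percentage growth taken from optical density of SRB colour, read before and 48 hrs after exposure to compound or vehicle control. All analogues first screened at 10^-5 M. Analogues giving 60% growth inhibition at that level in at least eight lines then went to a five-concentration dose-response study.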

[2] = Growth inhibition of human RPMI8226 cells after 48 hrs by sulforhodamine B assay; conditions: RPMI-8226, 48 h; outline: as §1
U-251 = assay: Growth inhibition of human U251 cells after 48 hrs by sulforhodamine B assay; conditions: U-251, 48 h; outline: as §1
[3] = Growth inhibition of human HOP92 cells after 48 hrs by sulforhodamine B assay; conditions: HOP-92, 48 h; outline: as §1
[4] = Growth inhibition of human HCC2998 cells after 48 hrs by sulforhodamine B assay; conditions: HCC 2998, 48 h; outline: as §1
[5] = Growth inhibition of human SNB75 cells after 48 hrs by sulforhodamine B assay; conditions: SNB-75, 48 h; outline: as §1
MCF7 = assay: Growth inhibition of human MCF7 cells after 48 hrs by sulforhodamine B assay; conditions: MCF7, 48 h; outline: as §1
A549 = assay: Growth inhibition of human A549/ATCC cells after 48 hrs by sulforhodamine B assay; conditions: A549, 48 h; outline: as §1
[6] = Growth inhibition of human HOP62 cells after 48 hrs by sulforhodamine B assay; conditions: HOP-62, 48 h; outline: as §1
[7] = Growth inhibition of human PC3 cells after 48 hrs by sulforhodamine B assay; conditions: PC-3, 48 h; outline: as §1
MDA-MB-435 = assay: Growth inhibition of human MDA-MB-435 cells after 48 hrs by sulforhodamine B assay; conditions: MDA-MB-435, 48 h
Outline: (§2)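 NCI-60 sulforhodamine B screen. Compounds were first tested at a single dose of 10⁻⁵ M; hits, defined as ≥60% growth inhibition in at least eight lines, went on to a five-concentration dose–response. SRB optical density was read before and 48 h after exposure to compound or vehicle. Percentage growth was calculated from OD.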

[8] = Growth inhibition of human HL-60(TB) cells after 48 hrs by sulforhodamine B assay; conditions: HL-60, 48 h; outline: as §1
MDA-MB-468 = assay: Growth inhibition of human MDA-MB-468 cells after 48 hrs by sulforhodamine B assay; conditions: MDA-MB-468, 48 h; outline: as §1
786-0 = assay: Growth inhibition of human 786-0 cells after 48 hrs by sulforhodamine B assay; conditions: 786-0, 48 h; outline: as §1
[9] = Growth inhibition of human IGROV1 cells after 48 hrs by sulforhodamine B assay; conditions: IGROV-1, 48 h; outline: as §1
[10] = Growth inhibition of human LOXIMVI cells after 48 hrs by sulforhodamine B assay; conditions: LOX IMVI; outline: as §1
[11] = Growth inhibition of human NCI-ADR-RES cells after 48 hrs by sulforhodamine B assay; outline: as §1
MDA-MB-231 = assay: Growth inhibition of human MDA-MB-231 cells after 48 hrs by sulforhodamine B assay; conditions: MDA-MB-231, 48 h; outline: as §1
[12] = Growth inhibition of human HCT15 cells after 48 hrs by sulforhodamine B assay; conditions: HCT-15, 48 h; outline: as §1
CAKI-1 = assay: Growth inhibition of human CAKI-1 cells after 48 hrs by sulforhodamine B assay; conditions: CAKI-1, 48 h; outline: as §1
[13] = Growth inhibition of human SF268 cells after 48 hrs by sulforhodamine B assay; conditions: SF-268, 48 h; outline: as §1
SR = assay: Growth inhibition of human SR cells after 48 hrs by sulforhodamine B assay; outline: as §1
CCRF-CEM = assay: Growth inhibition of human CCRF-CEM cells after 48 hrs by sulforhodamine B assay; outline: as §1
SK-MEL-2 = assay: Growth inhibition of human SK-MEL-2 cells after 48 hrs by sulforhodamine B assay; conditions: SK-MEL-2, 48 h; outline: as §1
HT-29 = assay: Growth inhibition of human HT-29 cells after 48 hrs by sulforhodamine B assay; conditions: HT-29, 48 h; outline: as §1
KM12 = assay: Growth inhibition of human KM12 cells after 48 hrs by sulforhodamine B assay; conditions: KM12, 48 h; outline: as §1
NCI-H460 = assay: Growth inhibition of human NCI-H460 cells after 48 hrs by sulforhodamine B assay; conditions: NCI-H460, 48 h; outline: as §1
[14] = Growth inhibition of human SF295 cells after 48 hrs by sulforhodamine B assay; conditions: SF-295, 48 h; outline: as §1
ACHN = assay: Growth inhibition of human ACHN cells after 48 hrs by sulforhodamine B assay; outline: as §1
[15] = Growth inhibition of human MOLT4 cells after 48 hrs by sulforhodamine B assay; conditions: MOLT-4, 48 h; outline: as §1
A498 = assay: Growth inhibition of human A498 cells after 48 hrs by sulforhodamine B assay; conditions: A498, 48 h; outline: as §2
K562 = assay: Growth inhibition of human K562 cells after 48 hrs by sulforhodamine B assay; conditions: K562, 48 h; outline: as §1
[16] = Growth inhibition of human SW620 cells after 48 hrs by sulforhodamine B assay; conditions: SW-620, 48 h; outline: as §1
NCI-H23 = assay: Growth inhibition of human NCI-H23 cells after 48 hrs by sulforhodamine B assay; conditions: NCI-H23, 48 h; outline: as §1
[17] = Growth inhibition of human UO31 cells after 48 hrs by sulforhodamine B assay; conditions: UO-31, 48 h; outline: as §1
[18] = Growth inhibition of human COLO205 cells after 48 hrs by sulforhodamine B assay; conditions: COLO 205, 48 h; outline: as §1
[19] = Growth inhibition of human OVCAR3 cells after 48 hrs by sulforhodamine B assay; conditions: OVCAR-3, 48 h; outline: as §2
[20] = read-out: LD50 (the source's name)

Structure (SMILES): COc1cc(-c2n[nH]nc2-c2ccc3c(c2)OCCO3)cc(OC)c1OC
- GI50 [1]: < 10 nM
- CC50 [1, 20]: > 100000 nM
- GI50 [2]: 33 nM
- CC50 [2, 20]: > 100000 nM
- GI50 (U-251): 20 nM
- CC50 (U-251; [20]): > 100000 nM
- GI50 [3]: < 10 nM
- CC50 [3, 20]: > 100000 nM
- GI50 [4]: 39 nM
- CC50 [4, 20]: > 100000 nM
- GI50 [5]: < 10 nM
- CC50 [5, 20]: > 100000 nM
- GI50 (MCF7): < 10 nM
- CC50 (MCF7; [20]): > 100000 nM
- GI50 (A549): 23 nM
- CC50 (A549; [20]): > 100000 nM
- GI50 [6]: 18 nM
- LC50 (concentration killing 50% of cells) ([6]; read-out: LD50): > 100000 nM
- GI50 [7]: 18 nM
- CC50 [7, 20]: > 100000 nM
- GI50 (MDA-MB-435): < 10 nM
- LC50 (concentration killing 50% of cells) (MDA-MB-435; read-out: LD50): > 100000 nM
- GI50 [8]: 19 nM
- CC50 [8, 20]: > 100000 nM
- GI50 (MDA-MB-468): 15 nM
- CC50 (MDA-MB-468; [20]): > 100000 nM
- GI50 (786-0): < 10 nM
- LC50 (concentration killing 50% of cells) (786-0; read-out: LD50): > 100000 nM
- GI50 [9]: 33 nM
- CC50 [9, 20]: > 100000 nM
- GI50 [10]: 18 nM
- CC50 [10, 20]: > 100000 nM
- GI50 [11]: < 10 nM
- CC50 [11, 20]: > 100000 nM
- GI50 (MDA-MB-231): 44 nM
- CC50 (MDA-MB-231; [20]): > 100000 nM
- GI50 [12]: < 10 nM
- CC50 [12, 20]: > 100000 nM
- GI50 (CAKI-1): < 10 nM
- CC50 (CAKI-1; [20]): > 100000 nM
- GI50 [13]: 69 nM
- CC50 [13, 20]: > 100000 nM
- GI50 (SR): < 10 nM
- LC50 (concentration giving 50% net cell kill) (SR; read-out: LD50): > 100000 nM
- GI50 (CCRF-CEM): 34 nM
- LC50 (concentration killing 50% of cells) (CCRF-CEM; read-out: LD50): > 100000 nM
- GI50 (SK-MEL-2): < 10 nM
- CC50 (SK-MEL-2; [20]): > 100000 nM
- GI50 (HT-29): 25 nM
- LC50 (concentration killing 50% of cells) (HT-29; read-out: LD50): > 100000 nM
- GI50 (KM12): < 10 nM
- LC50 (concentration killing 50% of cells) (KM12; read-out: LD50): > 100000 nM
- GI50 (NCI-H460): 25 nM
- CC50 (NCI-H460; [20]): > 100000 nM
- GI50 [14]: < 10 nM
- CC50 [14, 20]: > 100000 nM
- GI50 (ACHN): < 10 nM
- CC50 (ACHN; [20]): > 100000 nM
- GI50 [15]: 40 nM
- CC50 [15, 20]: > 100000 nM
- GI50 (A498): 10 nM
- LC50 (50% net cell kill) (A498; read-out: LD50): > 100000 nM
- GI50 (K562): < 10 nM
- CC50 (K562; [20]): > 100000 nM
- GI50 [16]: < 10 nM
- LD50 (concentration killing 50% of cells) [16]: > 100 µM
- GI50 (NCI-H23): 48 nM
- LC50 (concentration giving 50% cell kill) (NCI-H23; read-out: LD50): > 100000 nM
- GI50 [17]: < 10 nM
- LC50 (concentration killing 50% of cells) ([17]; read-out: LD50): > 100000 nM
- GI50 [18]: 27 nM
- CC50 [18, 20]: > 100000 nM
- GI50 [19]: < 10 nM
- LC50 (concentration giving 50% net cell kill) ([19]; read-out: LD50): > 100000 nM
